# Results reported in ChEMBL document CHEMBL6092129, “Inhibiting SARS-CoV-2 viral entry by targeting spike:ACE2 interaction with O-modified quercetin derivatives” (RSC Med Chem, 2024).
# Activity calls are given as the source filed them. The calls are words filed in the database; no cut-off is given here.
# Experiments:
# [1] = target: T1, Spike glycoprotein/Angiotensin-converting enzyme 2 (Severe acute respiratory syndrome coronavirus 2) (UniProt Q9BYF1+P0DTC2); experiment: Inhibition of SARS CoV-2 S1 RBD/biotinylated ACE2 (unknown origin) protein-protein interaction at 100 uM preincubated with S1 protein for 60 mins followed by addition of ACE2 protein measured after 60 mins by ELISA; type: protein assay; settings: time 120.0 min
# Procedure, shortened: (§1)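 SARS-CoV-2 S1 RBD coated at 2 µg/mL (60 min, 37 °C), then blocked with 1% BSA in PBS pH 7.2–7.4 (30 min, 37 °C). Compound (0.8, 4.0, 20.0 or 100.0 µM) incubated 60 min at 37 °C with 0.05% DMSO–PBS vehicle control. Biotin-ACE2 solution (0.5 µg/mL) added for 60 min, then ExtrAvidin-peroxidase (40 min) and OPD (10 min, RT, dark), read at 450 nm. Three trials; IC50 from four-parameter fit (bottom 0, Hill slope 1).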
# [2] = Hepatotoxicity against human HepG2 cells at 30.22 ppm incubated for 30 mins by LDH release based CytoTox 96 assay relative to control; type: toxicity, cell-based; settings: hepg2, 0.5 h
# HK-2 [3] = experiment: Nephrotoxicity against human HK-2 cells at 30.22 ppm incubated for 30 mins by LDH release based CytoTox 96 assay relative to control; type: toxicity, cell-based; settings: hk-2, 0.5 h
# H9c2 [4] = experiment: Cardiotoxicity against rat H9c2 cells at 30.22 ppm incubated for 30 mins by LDH release based CytoTox 96 assay relative to control; type: toxicity, cell-based; settings: h9c2, 0.5 h
# [5] = target: T1, Spike glycoprotein/Angiotensin-converting enzyme 2 (Severe acute respiratory syndrome coronavirus 2); experiment: (§2) Inhibition of SARS CoV-2 S1 RBD/biotinylated ACE2 (unknown origin) protein-protein interaction preincubated with S1 protein for 60 mins followed by addition of ACE2 protein measured after 60 mins by ELISA; type: protein assay; settings: time 120.0 min; procedure, shortened: as §1
# [6] = target: Spike glycoprotein/Angiotensin-converting enzyme 2 (Severe acute respiratory syndrome coronavirus 2, UniProt P0DTC2+Q9BYF1); experiment: as §2; type: protein assay; procedure, shortened: as §1
# [7] = Hepatotoxicity against human HepG2 cells at 1.03 ppm incubated for 30 mins by LDH release based CytoTox 96 assay relative to control; type: toxicity, cell-based; settings: hepg2, 0.5 h
# HK-2 [8] = experiment: Nephrotoxicity against human HK-2 cells at 1.03 ppm incubated for 30 mins by LDH release based CytoTox 96 assay relative to control; type: toxicity, cell-based; settings: hk-2, 0.5 h
# H9c2 [9] = experiment: Cardiotoxicity against rat H9c2 cells at 1.03 ppm incubated for 30 mins by LDH release based CytoTox 96 assay relative to control; type: toxicity, cell-based; settings: h9c2, 0.5 h
# [10] = target: T1, Spike glycoprotein/Angiotensin-converting enzyme 2 (Severe acute respiratory syndrome coronavirus 2); experiment: Inhibition of SARS CoV-2 S1 RBD/biotinylated ACE2 (unknown origin) protein-protein interaction at 0.8 uM preincubated with S1 protein for 60 mins followed by addition of ACE2 protein measured after 60 mins by ELISA relative to control; type: protein assay; settings: time 120.0 min; procedure, shortened: as §1
# [11] = Hepatotoxicity against human HepG2 cells at 1.54 ppm incubated for 30 mins by LDH release based CytoTox 96 assay relative to control; type: toxicity, cell-based; settings: hepg2, 0.5 h
# HK-2 [12] = experiment: Nephrotoxicity against human HK-2 cells at 1.54 ppm incubated for 30 mins by LDH release based CytoTox 96 assay relative to control; type: toxicity, cell-based; settings: hk-2, 0.5 h
# H9c2 [13] = experiment: Cardiotoxicity against rat H9c2 cells at 1.54 ppm incubated for 30 mins by LDH release based CytoTox 96 assay relative to control; type: toxicity, cell-based; settings: h9c2, 0.5 h
# [14] = target: T1, Spike glycoprotein/Angiotensin-converting enzyme 2 (Severe acute respiratory syndrome coronavirus 2); experiment: Inhibition of SARS CoV-2 S1 RBD/biotinylated ACE2 (unknown origin) protein-protein interaction at 100 uM preincubated with S1 protein for 60 mins followed by addition of ACE2 protein measured after 60 mins by ELISA relative to control; type: protein assay; settings: time 120.0 min; procedure, shortened: as §1
# [15] = Hepatotoxicity against human HepG2 cells at 4.71 ppm incubated for 30 mins by LDH release based CytoTox 96 assay relative to control; type: toxicity, cell-based; settings: hepg2, 0.5 h
# HK-2 [16] = experiment: Nephrotoxicity against human HK-2 cells at 4.71 ppm incubated for 30 mins by LDH release based CytoTox 96 assay relative to control; type: toxicity, cell-based; settings: hk-2, 0.5 h
# H9c2 [17] = experiment: Cardiotoxicity against rat H9c2 cells at 4.71 ppm incubated for 30 mins by LDH release based CytoTox 96 assay relative to control; type: toxicity, cell-based; settings: h9c2, 0.5 h
# [18] = Hepatotoxicity against human HepG2 cells at 2.07 ppm incubated for 30 mins by LDH release based CytoTox 96 assay relative to control; type: toxicity, cell-based; settings: hepg2, 0.5 h
# HK-2 [19] = experiment: Nephrotoxicity against human HK-2 cells at 2.07 ppm incubated for 30 mins by LDH release based CytoTox 96 assay relative to control; type: toxicity, cell-based; settings: hk-2, 0.5 h
# H9c2 [20] = experiment: Cardiotoxicity against rat H9c2 cells at 2.07 ppm incubated for 30 mins by LDH release based CytoTox 96 assay relative to control; type: toxicity, cell-based; settings: h9c2, 0.5 h
# [21] = Hepatotoxicity against human HepG2 cells at 12.09 ppm incubated for 30 mins by LDH release based CytoTox 96 assay relative to control; type: toxicity, cell-based; settings: hepg2, 0.5 h
# HK-2 [22] = experiment: Nephrotoxicity against human HK-2 cells at 12.09 ppm incubated for 30 mins by LDH release based CytoTox 96 assay relative to control; type: toxicity, cell-based; settings: hk-2, 0.5 h
# H9c2 [23] = experiment: Cardiotoxicity against rat H9c2 cells at 12.09 ppm incubated for 30 mins by LDH release based CytoTox 96 assay relative to control; type: toxicity, cell-based; settings: h9c2, 0.5 h
# Sequence of Spike glycoprotein/Angiotensin-converting enzyme 2 (Q9BYF1 whole entry, looked up, other chains not shown): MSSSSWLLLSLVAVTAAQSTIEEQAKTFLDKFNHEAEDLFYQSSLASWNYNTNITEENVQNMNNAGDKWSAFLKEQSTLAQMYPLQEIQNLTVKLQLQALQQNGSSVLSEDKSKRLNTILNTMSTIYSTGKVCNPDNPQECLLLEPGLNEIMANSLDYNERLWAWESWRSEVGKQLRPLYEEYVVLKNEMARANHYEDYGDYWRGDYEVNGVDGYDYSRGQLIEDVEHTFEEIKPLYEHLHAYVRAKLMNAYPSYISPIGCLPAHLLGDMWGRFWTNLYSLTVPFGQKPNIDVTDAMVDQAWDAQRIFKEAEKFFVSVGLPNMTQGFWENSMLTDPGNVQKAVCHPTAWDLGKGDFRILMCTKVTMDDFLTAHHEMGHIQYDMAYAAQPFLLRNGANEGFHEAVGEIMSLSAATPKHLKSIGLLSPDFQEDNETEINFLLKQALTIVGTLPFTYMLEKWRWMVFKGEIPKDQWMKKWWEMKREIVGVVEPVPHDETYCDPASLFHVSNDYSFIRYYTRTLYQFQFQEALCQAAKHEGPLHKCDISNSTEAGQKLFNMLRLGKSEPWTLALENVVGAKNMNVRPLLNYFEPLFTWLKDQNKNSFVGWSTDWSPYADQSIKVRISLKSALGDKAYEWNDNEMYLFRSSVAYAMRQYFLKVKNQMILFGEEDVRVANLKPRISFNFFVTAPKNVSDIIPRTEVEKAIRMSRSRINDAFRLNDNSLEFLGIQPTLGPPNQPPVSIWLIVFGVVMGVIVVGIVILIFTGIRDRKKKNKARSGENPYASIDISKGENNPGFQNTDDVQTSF
compound,measurement,setting,value
O=c1c(O)c(-c2ccc(O)c(O)c2)oc2cc(O)cc(O)c12 [QUERCETIN],inhibition,[1],inactive
same,Activity,[2],1.74%
same,Activity,HK-2 [3],1.56%
same,Activity,H9c2 [4],12.93%
C=CCOc1cc(O)c2c(=O)c(OCC=C)c(-c3ccc(OCC=C)c(OCC=C)c3)oc2c1,inhibition,[5],Dose-dependent-effect
same,IC50,[6],2.22 µM
same,Activity,[7],0%
same,Activity,HK-2 [8],0.04%
same,Activity,H9c2 [9],1.83%
O=c1c(OCc2ccccc2)c(-c2ccc(OCc3ccccc3)c(O)c2)oc2cc(OCc3ccccc3)cc(O)c12,inhibition,[10],> 50%
CCC(=O)Oc1cc(O)c2c(=O)c(OC(=O)CC)c(-c3ccc(OC(=O)CC)c(O)c3)oc2c1,inhibition,[5],Dose-dependent-effect
same,IC50,[6],3.28 µM
same,Activity,[11],0.21%
same,Activity,HK-2 [12],0.26%
same,Activity,H9c2 [13],1.95%
CC(=O)Oc1cc(O)c2c(=O)c(OC(C)=O)c(-c3ccc(OC(C)=O)c(OC(C)=O)c3)oc2c1,inhibition,[10],> 50%
O=C(Oc1cc(O)c2c(=O)c(OC(=O)c3ccccc3)c(-c3ccc(OC(=O)c4ccccc4)c(OC(=O)c4ccccc4)c3)oc2c1)c1ccccc1,inhibition,[14],< 50%
O=C(Oc1cc(O)c2c(=O)c(OC(=O)c3ccccc3)c(-c3ccc(OC(=O)c4ccccc4)c(O)c3)oc2c1)c1ccccc1,inhibition,[10],> 50%
O=c1c(OCc2ccc(F)cc2)c(-c2ccc(OCc3ccc(F)cc3)c(O)c2)oc2cc(OCc3ccc(F)cc3)cc(O)c12,inhibition,[5],Dose-dependent-effect
same,IC50,[6],7.52 µM
same,Activity,[15],0.4%
same,Activity,HK-2 [16],1.29%
same,Activity,H9c2 [17],1.21%
CCOc1cc(O)c2c(=O)c(OCC)c(-c3ccc(OCC)c(OCC)c3)oc2c1,inhibition,[5],Dose-dependent-effect
same,IC50,[6],5 µM
same,Activity,[18],1.47%
same,Activity,HK-2 [19],5.5%
same,Activity,H9c2 [20],0.11%
O=c1c(OCc2ccc(F)cc2)c(-c2ccc(OCc3ccc(F)cc3)c(OCc3ccc(F)cc3)c2)oc2cc(OCc3ccc(F)cc3)cc(O)c12,inhibition,[14],< 50%
CCCOc1cc(O)c2c(=O)c(OCCC)c(-c3ccc(OCCC)c(O)c3)oc2c1,inhibition,[10],> 50%
CCCOc1cc(O)c2c(=O)c(OCCC)c(-c3ccc(OCCC)c(OCCC)c3)oc2c1,inhibition,[5],Dose-dependent-effect
same,IC50,[6],25.7 µM
same,Activity,[21],0.39%
same,Activity,HK-2 [22],1.71%
same,Activity,H9c2 [23],1.05%
CCOc1cc(O)c2c(=O)c(OCC)c(-c3ccc(OCC)c(O)c3)oc2c1,inhibition,[10],> 50%
C=CCOc1cc(O)c2c(=O)c(OCC=C)c(-c3ccc(OCC=C)c(O)c3)oc2c1,inhibition,[10],> 50%
O=C1OC2(c3ccccc31)c1cc(I)c(O)c(I)c1Oc1c2cc(I)c(O)c1I [ERYTHROSINE],inhibition,[5],Dose-dependent-effect
same,IC50,[6],6.16 µM
CCC(=O)Oc1cc(O)c2c(=O)c(OC(=O)CC)c(-c3ccc(OC(=O)CC)c(OC(=O)CC)c3)oc2c1,inhibition,[10],> 50%
O=c1c(OCc2ccccc2)c(-c2ccc(OCc3ccccc3)c(OCc3ccccc3)c2)oc2cc(OCc3ccccc3)cc(O)c12,inhibition,[14],< 50%
CC(=O)Oc1cc(O)c2c(=O)c(OC(C)=O)c(-c3ccc(OC(C)=O)c(O)c3)oc2c1,inhibition,[10],> 50%
